“Also recorded” adds a separate entry of the source.
Assays:
U-937 (lymphoma) cells = details: read-out: IC50 U-937; ref [18],[19]; cited from earlier work
[1] = test system: HeLa (cervical) cancer cells; details: read-out: IC50 HeLa (literature); ref [18],[19]; cited from earlier work
[2] = test system: panel of seven human cancer cell lines; assay: Antiproliferative activity across the panel of seven cancer cell lines; assay type: cell-based; details: for IC50: Homo sapiens, read-out: IC50 range over the panel of cancer cell lines
Summary of the method: (§1)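 Jurkat, CEM and SEM cells were grown in RPMI-1640, and HeLa, MCF-7, HT-29 and LoVo in DMEM, each with 10% FBS and penicillin/streptomycin. Wells got 8 × 10^3 cells and were preincubated 18 h at 37 °C in 5% CO2. Test compound from a 10 mM DMSO stock was diluted in medium (final DMSO ≤0.25%) and applied for 72 h. Read-out was MTT. IC50 is the concentration giving 50% inhibition of proliferation, from dose–response curves of ≥3 independent experiments, mean ± SE.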

Bovine brain tubulin = assay: In vitro inhibition of tubulin polymerization; assay type: biochemical; details: 10 μM purified tubulin, glutamate buffer, 30 °C
Summary of the method: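 Tubulin was purified from bovine brain. Varying test-compound concentrations were preincubated with the tubulin at 30 °C, then cooled to 0 °C. GTP was added, the mixtures were moved to 0 °C cuvettes in a recording spectrophotometer and warmed to 30 °C, and assembly was followed turbidimetrically.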

Jurkat cells = assay: Cell growth inhibitory activity; assay type: cell-based, human; details: additional meta-methoxy
Summary of the method: as §1

LoVo cells = assay: Cell growth inhibitory activity; assay type: cell-based, human; details: additional meta-methoxy
Summary of the method: as §1

[3] = test system: microtubule network in HeLa cells; assay: Immunofluorescence analysis of microtubule network; assay type: cell-based, human; details: 2.5 or 5.0 μM, 24 h, anti-β-tubulin staining
Summary of the method: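 Untreated HeLa cells served as the control. After 24 h exposure, cells were fixed in cold 4% formaldehyde for 15 min. Staining used mouse monoclonal anti-β-tubulin (1:1000), then an Alexa-conjugated secondary antibody (1:2000), with DAPI (1:10,000) counterstain for nuclei. Cells were imaged by confocal microscopy at 20×.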

[4] = test system: Bcl-2, Bax, Bak, Mcl-1 and Bid in HeLa cells; assay: Western blot of Bcl-2 family proteins; assay type: cell-based, human; details: for Mcl-1 expression: 2.5 μM, especially at 48 h; for Bid expression: evident after 24 h at the lowest concentration used
Summary of the method: (§2)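 HeLa cultures were sampled at the indicated times and concentrations, washed twice in 0 °C PBS and lysed 30 min at 0 °C. Lysates were clarified at 15 000 × g (4 °C, 10 min) and protein was measured by BCA. Aliquots of 20 µg were run on 7.5–15% gradient SDS-PAGE and blotted to PVDF. Membranes were blocked at 4 °C, probed 2 h at room temperature with primary antibody, then 60 min with peroxidase-labelled secondary, and developed by ECL. Membranes were reprobed for β-actin as the loading control.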

[5] = test system: PBMC not stimulated with PHA; assay: Cytotoxicity in resting PBMC; assay type: cell-based, human; details: resting PBMC vs lymphoblastic cell lines
Summary of the method: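 PBMC from healthy donors were isolated on a Lymphoprep gradient, washed, and held overnight at 1.0 × 10^6 cells/mL in RPMI-1640 with 10% FBS. Non-adherent cells were resuspended at 5 × 10^5 cells/mL without PHA, given a range of test-compound concentrations for 72 h, and read by MTT. Values are mean ± SEM of three separate experiments.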

γH2A.X in HeLa cells = assay: Western blot of γH2A.X; assay type: cell-based, human; details: 24 or 48 h treatment
Summary of the method: as §2

HeLa cells [6] = assay: Cell viability; assay type: cell-based, human; details: 2.5 μM, 48 h; BHA 10 μM, TOC 100 μM, NAC 100 μM, GSH 1 mM, DTT 1 mM
HeLa cells [7] = assay: Flow cytometric analysis of cell cycle distribution; assay type: cell-based, human; details: 24 h; for effect on cell cycle progression: PI, concentration-dependent, reduction in S phase cells
Summary of the method: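 HeLa cells in exponential growth (2.5 × 10^5) were treated with a range of test-compound concentrations. Cells were collected, fixed in ice-cold 70% ethanol, and lysed in buffer containing RNase A and 0.1% Triton X-100. They were stained with propidium iodide for flow-cytometric DNA content, and the DNA histograms were analysed to give the percentage of cells in each phase.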

HeLa cells [8] = assay: Intracellular GSH content; assay type: cell-based, human; details: 24 h, concentration-dependent; counteracted by NAC 100 μM
HeLa cells [9] = assay: Cell viability with or without pan-caspase inhibitor z-VAD.fmk; assay type: cell-based, human; details: compound 2.5 μM, z-VAD.fmk 100 μM, 48 h
Summary of the method: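 HeLa cells were exposed for 48 h to test compound with or without the pan-caspase inhibitor, and viability was recorded as a percentage. Data are means ± SEM of three independent experiments. Significance against compound-alone treatment was tested by Student's t-test. Final DMSO was ≤0.25%.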

HeLa cells [10] = assay: Annexin-V/PI apoptosis assay; assay type: cell-based, human; details: 24 h, further increased after 48 h
HeLa cells [11] = assay: Mitochondrial membrane potential; assay type: cell-based, human; details: JC-1, time course
HeLa cells [12] = assay: ROS production by flow cytometry; assay type: cell-based, human
[13] = test system: murine leukemia L1210 cells; details: read-out: IC50 L1210; ref [21]; cited from earlier work

For COc1cccc(/C=C/C(=O)Nc2cc(OC)c(OC)c(OC)c2)c1 [1a], the IC50 (U-937 (lymphoma) cells) is listed as 3000 nM and the IC50 [1] is listed as 11300 nM.
In the case of COc1cc(NC(=O)/C=C/c2cccc(OCc3ccccc3)c2)cc(OC)c1OC [1b, reference compound], the IC50 (U-937 (lymphoma) cells) is given as 1800 nM, the IC50 [2] is given as 2200 to 21700 nM and the “fold more potent than 1a” value ([2]; across seven cell lines) is given as 1.5- to 12 fold.
With C=C(Br)C(=O)Nc1cccc(/C=C/C(=O)Nc2ccccc2)c1 [4a, N-{3-[(1E)-3-anilino-3-oxoprop-1-en-1-yl]phenyl}-2-bromoacrylamide] the IC50 [2] was 190 to 27300 nM.
C=C(Br)C(=O)Nc1cccc(/C=C/C(=O)Nc2cccc3ccccc23)c1 [4b, 2-Bromo-N-(3-{(1E)-3-oxo-3-[(naphthalen-1-yl)amino]prop-1-en-1-yl}phenyl)-acrylamide] gave an IC50 [2] of 680 to 6500 nM.
With C=C(Br)C(=O)Nc1cccc(/C=C/C(=O)Nc2cccc(F)c2)c1 [4d, 2-Bromo-N-(3-{(1E)-3-oxo-3-[(3-fluorophenyl)amino]prop-1-en-1-yl}phenyl)-acrylamide] the “fold enhancement of antiproliferative activity vs 4c” value ([2]; fluorine moved para to meta, six of seven cell lines, exception CEM) was 4–15 fold.
In the case of C=C(Br)C(=O)Nc1cccc(/C=C/C(=O)Nc2ccc(F)c(F)c2)c1 [4e, 2-Bromo-N-(3-{(1E)-3-oxo-3-[(3,4-difluorophenyl)amino]prop-1-en-1-yl}phenyl)-acrylamide], the “Concentration up to which tubulin assembly was not inhibited” value (Bovine brain tubulin) is reported as > 20 µM and the “fold increase of antiproliferative activity relative to 4c” value ([2]; additional meta-fluorine, all cancer cell lines) is reported as 4–1300 fold.
In the case of C=C(Br)C(=O)Nc1cccc(/C=C/C(=O)Nc2ccc(Cl)cc2)c1 [4f, 2-Bromo-N-(3-{(1E)-3-oxo-3-[(4-chlorophenyl)amino]prop-1-en-1-yl}phenyl)-acrylamide], the “fold increase of antiproliferative activity, fluorine to chlorine” value ([2]; vs 4c) is reported as 2–30 fold.
In the case of C=C(Br)C(=O)Nc1cccc(/C=C/C(=O)Nc2ccc(C)cc2)c1 [4g, 2-Bromo-N-(3-{(1E)-3-oxo-3-[(p-tolyl)amino]prop-1-en-1-yl}phenyl)-acrylamide], the “fold increase in potency vs 4f” value ([2]; chlorine replaced by methyl) is reported as 2–10 fold.
In the case of C=C(Br)C(=O)Nc1cccc(/C=C/C(=O)NCc2ccc(C)cc2)c1 [4h, 2-Bromo-N-(3-{(1E)-3-[(4-methylbenzyl)amino]-3-oxoprop-1-en-1-yl}phenyl)acrylamide], the “fold reduced activity compared with 4g” value ([2]; cell lines other than HeLa, LoVo and MCF-7) is reported as 2 to 7 fold.
For C=C(Br)C(=O)Nc1cccc(/C=C/C(=O)Nc2ccc(OC)cc2)c1 [4i, 2-Bromo-N-(3-{(1E)-3-oxo-3-[(4-methoxyphenyl)amino]prop-1-en-1-yl}phenyl)-acrylamide], the “Concentration up to which tubulin assembly was not inhibited” value (Bovine brain tubulin) was > 20 µM and the “fold increase in antiproliferative activity relative to 4a” value ([2]; para-methoxy) was 7–15 fold.
In the case of C=C(Br)C(=O)Nc1cccc(/C=C/C(=O)Nc2ccc(OC)c(OC)c2)c1 [4m, 2-Bromo-N-(3-{(1E)-3-oxo-3-[(3,4-dimethoxyphenyl)amino]prop-1-en-1-yl}phenyl)-acrylamide], the “fold increase in activity vs 4i, Jurkat” value (Jurkat cells) is reported as 2 fold, the “Concentration up to which tubulin assembly was not inhibited” value (Bovine brain tubulin) is reported as > 20 µM and the “fold increase in activity vs 4i, LoVo” value (LoVo cells) is reported as 3 fold.
With C=C(Br)C(=O)Nc1cccc(/C=C/C(=O)Nc2cc(OC)c(OC)c(OC)c2)c1 [4o, 2-Bromo-N-(3-{(1E)-3-oxo-3-[(3,4,5-trimethoxyphenyl)amino]prop-1-en-1-yl}phenyl)-acrylamide] the “Concentration up to which tubulin assembly was not inhibited” value (Bovine brain tubulin) was > 20 µM and the IC50 [2] was 18 to 2300 nM.
With C=C(Br)C(=O)Nc1cccc(/C=C/C(=O)Nc2ccc(N3CCOCC3)cc2)c1 [4p, 2-Bromo-N-(3-{(1E)-3-oxo-3-[(4-morpholinophenyl)amino]prop-1-en-1-yl}phenyl)-acrylamide] the “effect on microtubule network” value [3] was “not substantially modified”, the “Bak and Bax expression” value [4] was “remained practically unchanged” and the Mcl-1 expression [4] was “decreased”. The Bid expression [4] was “nearly complete disappearance”, the “fold lower toxicity in resting PBMC respect to Jurkat and CEM” value [5] was 10–100 fold and the γH2A.X expression (γH2A.X in HeLa cells) was “induced this effect only after 48 h”. The “Concentration up to which tubulin assembly was not inhibited” value (Bovine brain tubulin) was > 20 µM, the “cell viability in the presence of antioxidants” value (HeLa cells [6]) was “only the thiol-containing scavengers (NAC, GSH and DTT) significantly increased cell viability” and the “effect on cell cycle progression” value (HeLa cells [7]) was “significant G2/M arrest”. For the same compound, the “intracellular GSH content (CMFDA fluorescence)” value (HeLa cells [8]) was “remarkable decrease; also recorded: substantially reduced CMFDA fluorescence”, the “fold enhancement of antiproliferative activity relative to 4a” value ([2]; morpholin-4-yl, six of seven cell lines, exception CEM) was 8–100 fold and the “cell viability with z-VAD.fmk” value (HeLa cells [9]) was “significantly increased cell viability”. For the same compound, the annexin-V positive cells (HeLa cells [10]) was “accumulation of annexin-V positive cells”.
For C=C(Br)C(=O)Nc1ccc(/C=C/C(=O)Nc2cc(OC)c(OC)c(OC)c2)cc1 [4r], the “effect on microtubule network” value [3] was “not substantially modified”, the “Bak and Bax expression” value [4] was “remained practically unchanged” and the Mcl-1 expression [4] was “decreased”. The Bcl-2 expression ([4]; 24 and 48 h) was “decreased”, the Bid expression [4] was “nearly complete disappearance” and the “fold lower toxicity in resting PBMC respect to Jurkat and CEM” value [5] was 10–100 fold. The γH2A.X expression (γH2A.X in HeLa cells) was “induced γH2A.X expression”, the “mitochondrial depolarization, onset time” value (HeLa cells [11]) was ≥ 12 h and the “ROS production, H2DCFDA-positive cells” value (HeLa cells [12]; 1–6 h, concentration-dependent) was “early but modest increase”. The “ROS production, HE fluorescence (superoxide anion)” value (HeLa cells [12]; data not shown) was “did not detect any increase”, the “Concentration up to which tubulin assembly was not inhibited” value (Bovine brain tubulin) was > 20 µM and the “cell viability in the presence of antioxidants” value (HeLa cells [6]) was “only the thiol-containing scavengers (NAC, GSH and DTT) significantly increased cell viability”. The “concentration at which rise in G2/M cells occurs (as low as)” value (HeLa cells [7]) was 2 µM, the “effect on cell cycle progression” value (HeLa cells [7]) was “significant G2/M arrest” and the “intracellular GSH content (CMFDA fluorescence)” value (HeLa cells [8]) was “substantially reduced CMFDA fluorescence”. The “cell viability with z-VAD.fmk” value (HeLa cells [9]) was “significantly increased cell viability” and the annexin-V positive cells (HeLa cells [10]) was “accumulation of annexin-V positive cells”.
With COc1cc(NC(=O)/C=C/c2cccc(N)c2)cc(OC)c1OC [7o, (E)-3-(3-aminophenyl)-N-(3,4,5-trimethoxyphenyl)acryl-amide] the IC50 [2] was 2810 to 63100 nM and the “fold less active than 4o” value ([2]; across seven cell lines) was 30–700 fold.
In the case of C=C(Br)C(=O)O [α-bromoacrylic acid], the IC50 [13] is listed as > 120000 nM.

— paper PMC4094378 (European journal of medicinal chemistry, 2014)
